Source: PubChem BioAssay (several laboratories)
Compounds with a hit are over-represented: about 8.2% of the library has one in this group of screens.
HePTP inh: inhibitors of human HePTP phosphatase; recombinant HePTP phosphatase activity, OD absorbance; inhibition, % at 20 µM; 0.64% of 110,000 active; AID 521; in the data active = inhibition above about 50%; inconclusive = no clear call, values can overlap the other calls;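 also: plate controls were vehicle for no effect and reference inhibitor for full effect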
D1 allo mod: allosterically modulates the human D1 dopamine receptor; P21728; HEK293 D1, CRE-luciferase, dopamine EC30 potentiation; actives deviate in either direction; B-score at 10 µM; 5.9% of 58,000 active; AID 641;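 active = luminescence count or its row- and column-corrected plate score outside the 99.7% band of the plate's sample wells, on either side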
Target sequence (P21728 whole entry, looked up): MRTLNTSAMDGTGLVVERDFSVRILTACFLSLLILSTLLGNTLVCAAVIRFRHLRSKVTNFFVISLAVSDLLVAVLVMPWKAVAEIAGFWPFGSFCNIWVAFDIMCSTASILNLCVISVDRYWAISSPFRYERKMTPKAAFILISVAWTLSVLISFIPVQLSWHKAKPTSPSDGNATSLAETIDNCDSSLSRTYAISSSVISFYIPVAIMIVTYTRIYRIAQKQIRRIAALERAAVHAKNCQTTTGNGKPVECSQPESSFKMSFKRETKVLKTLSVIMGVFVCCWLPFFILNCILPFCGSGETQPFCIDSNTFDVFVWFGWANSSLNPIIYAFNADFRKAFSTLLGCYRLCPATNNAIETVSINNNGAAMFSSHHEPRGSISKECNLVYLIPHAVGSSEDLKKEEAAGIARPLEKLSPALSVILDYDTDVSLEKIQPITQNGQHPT
SF-1 act: activates the human nuclear receptor SF-1; activation, % at 10 µM; Q13285; AID 522; CHO-K1 Gal4-SF-1 LBD luciferase reporter; % increase over DMSO SF-1-specific signal; 1.9% of 65,000 active;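 active = activation above the mean activation of all tested compounds plus 3 SD, cut at about 50% in these data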
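Test system: CHO-K1 cells with Gal4–hSF-1 LBD chimera plus Gal4-driven luciferase; Input: 4,000 cells/well; Compound: 10 µM only; Times: 20 h compound treatment, 37 °C; Measured by: steady-glow luciferase luminescence, read after 15 min reagent incubation; Measure: percent activation versus DMSO; Control set: DMSO and mock-transfected background; Replicates: one test per compound.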
M1 antagonist: antagonists of rat M1 muscarinic receptor; P08482; CHO-M1 cells, Fluo-4 calcium, ACh EC80 antagonist mode; active compounds read low; B-score at 10 µM; 3.4% of 64,000 active; AID 628;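 active = calcium fluorescence response, raw or row-and-column corrected B-score, differing from the plate sample mean either way at a set confidence level, mostly lower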
RORA act: activators of human nuclear receptor RORA; P35398; CHO-K1 Gal4-RORA LBD luciferase reporter, luminescence; percent increase over mock-subtracted basal signal; activation, % at 10 µM; 1.5% of 65,000 active; AID 560;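 active = activation above the mean of all tested compounds plus 3 SD, cut at about 49% in these data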;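 also: 0% = DMSO-treated RORA cells and 100% = added signal equal to DMSO minus mock-transfected cells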
M1 ag: agonists of M1 muscarinic receptor; CHO-M1 cells, Fluo-4 calcium fluorescence, agonist mode; active compounds read high; B-score at 10 µM; 3% of 64,000 active; AID 626;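 active = fluorescence rise, raw or as B-score row- and column-corrected plate score, outside the 99.7% band of its plate's samples, either direction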
M1 ag confirm: confirmation of rat M1 muscarinic receptor agonists; fluorescence change (max-min) at 10 µM; shares compounds with M1 ag; CHO-M1 cells, Fluo-4 calcium fluorescence, agonist mode; actives lie on both sides; 19% of 1,700 active; AID 1488;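 active = fluorescence change differs from the solvent-only DMSO control mean at a set confidence level in both duplicate runs; inconclusive = differs from solvent-only control mean in just one of two runs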;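 also: an EC20 dose of acetylcholine follows compound addition during the same imaging run; raw fluorescence intensity difference in instrument units with no normalization to controls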
M4 ag counter: activates rat M4 receptor in counter-screen for M1 agonists. CHO M4/Gqi5 cells, Fluo-4 calcium fluorescence, agonist mode; actives lie on both sides. AID 1741. fluorescence change (max-min) at 10 µM. 9% of 1,700 active. shares compounds with M1 ag;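 active = fluorescence change differing from the plate's solvent-only control wells at 99.7% confidence in both duplicates, whether higher or lower; inconclusive = differs from solvent controls in only one of two duplicates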
Numbers without * were called inactive.

Results for COc1cc(/C=N/NC(=O)CC(=O)NC(C)C)cc(OC)c1OC ?
HePTP inh: -4

How did O=C(NC1CC1)c1c[nH]c2ccc(S(=O)(=O)Nc3cccc(C(F)(F)F)c3)cc2c1=O do in these assays?
HePTP inh: 8; D1 allo mod: 1.4; SF-1 act: 1; M1 antagonist: 0.46; RORA act: -4; M1 ag: -1.9*; M1 ag confirm: -11; M4 ag counter: inconclusive

How did C=CCn1c(=S)[nH]c2ccccc2c1=O do in these assays?
HePTP inh: -6; SF-1 act: 13; M1 antagonist: -0.5; RORA act: 11; M1 ag: 0.17

What do the screens show for `O=C(CSc1ncn(-c2ccccc2)n1)c1ccc(Cl)cc1`?
HePTP inh: 6

What do the screens show for `O=C1C2C3C=CC(C3)C2C(=O)N1c1cccc(-c2nc3ccccc3c(=O)o2)c1` (stereo not given)?
HePTP inh: 6

How did O=C(CCSc1ccccc1)NC1CCCC1 do in these assays?
HePTP inh: 0; D1 allo mod: 0.35; SF-1 act: -11; M1 antagonist: 0.45; RORA act: -1; M1 ag: 0.1

Results for Cc1ccc(O)c(NC(=O)c2cccc(NC(=O)c3ccco3)c2)c1 ?
HePTP inh: -5; SF-1 act: 5; M1 antagonist: 0.68; RORA act: -1; M1 ag: 2.6*; M1 ag confirm: -26*; M4 ag counter: -53

What do the screens show for `Cc1nc2ncnn2c(N2CCCC(C(=O)Nc3ccc4c(c3)CCC4)C2)c1C` (stereo not given)?
HePTP inh: -2; D1 allo mod: -0.94; SF-1 act: 1; M1 antagonist: -0.59; RORA act: 6; M1 ag: -1.1

Results for CCn1cnc2cc(NCc3ccncc3)ccc21 ?
HePTP inh: -2; D1 allo mod: 0.82; SF-1 act: 8; M1 antagonist: -1.5; RORA act: -10; M1 ag: 0.55

How did Cc1oc2nc(SCCCC(=O)NCCCO)nc(N)c2c1C do in these assays?
HePTP inh: 6; D1 allo mod: 0.99; SF-1 act: -5; M1 antagonist: 0.73; RORA act: -10; M1 ag: 4.6*; M1 ag confirm: inconclusive; M4 ag counter: inconclusive

What do the screens show for `Cc1ccc(NC(=O)COC(=O)CCc2c[nH]c(=O)[nH]2)cc1`?
HePTP inh: -2; D1 allo mod: -0.68; SF-1 act: 12; M1 antagonist: -0.033; RORA act: -8; M1 ag: 7.3*; M1 ag confirm: 27; M4 ag counter: -1.3

What do the screens show for `CCOC(=O)Cc1cnc(NC(=O)c2ccccc2)s1`?
HePTP inh: 12; D1 allo mod: 0.31; SF-1 act: 30; M1 antagonist: -0.45; RORA act: 23; M1 ag: 3.2*; M1 ag confirm: -17; M4 ag counter: inconclusive

Results for O=C(c1ccco1)N1CCN(c2nc3ccccc3n3nnnc23)CC1 ?
HePTP inh: 7; D1 allo mod: 1.1; SF-1 act: 8; M1 antagonist: -1.4; RORA act: 45; M1 ag: 7.4*; M1 ag confirm: 22; M4 ag counter: 14

What do the screens show for `Cc1ccc(/C(O)=C2\C(=O)C(=O)N(CCCC(=O)O)C2c2cccc([N+](=O)[O-])c2)cc1` (stereo not given)?
HePTP inh: -11

What do the screens show for `Cc1ccc2nc(-c3cccc(NC(=O)c4ccco4)c3)[nH]c2c1`?
HePTP inh: 2; D1 allo mod: -1.7; SF-1 act: 48; M1 antagonist: -0.0048; RORA act: 46; M1 ag: 7*; M1 ag confirm: -28; M4 ag counter: -38

Results for CCCCS(=O)(=O)Nc1ccc(Cc2ccncc2)cc1 ?
HePTP inh: 3; D1 allo mod: -0.041; SF-1 act: 14; M1 antagonist: 0.047; RORA act: -18; M1 ag: 3.2*; M1 ag confirm: inconclusive; M4 ag counter: -39

How did Cc1csc2nc(CNC(=O)c3ccco3)cn12 do in these assays?
HePTP inh: 2; D1 allo mod: -0.39; SF-1 act: 52*; M1 antagonist: 0.083; RORA act: 42; M1 ag: 0.073

How did CCOc1ccc(C(CC(=O)O)NS(=O)(=O)c2ccc(C)cc2)cc1OC (stereo not given) do in these assays?
HePTP inh: -4; D1 allo mod: -0.3; SF-1 act: -5; M1 antagonist: 1.3; RORA act: 2; M1 ag: -0.43

What do the screens show for `CCOC(=O)C1CCN(C(=O)c2cc3c(-c4ccc(OC)c(OC)c4)nn(C)c3s2)CC1`?
HePTP inh: 3; D1 allo mod: 4.7; SF-1 act: 10; M1 antagonist: -0.48; RORA act: 1; M1 ag: 2.3*; M1 ag confirm: -23; M4 ag counter: -32

How did c1ccc(N2CCOCC2)c(Nc2nc3ccccc3n3cnnc23)c1 do in these assays?
HePTP inh: 4; D1 allo mod: 1.1; SF-1 act: 6; M1 antagonist: -0.29; RORA act: 6; M1 ag: 0.27

What do the screens show for `CCOC(=O)CSc1nc2cc(C)cc(C)c2cc1C#N`?
HePTP inh: -5; D1 allo mod: 0.43; SF-1 act: 33; M1 antagonist: -0.96; RORA act: 17; M1 ag: 1.4

Results for N#CC1=C(N)Oc2n[nH]c(-c3cccs3)c2C1c1ccco1 (stereo not given) ?
HePTP inh: 10; D1 allo mod: 1.5; SF-1 act: -8; M1 antagonist: -0.17; RORA act: -6; M1 ag: 37*; M1 ag confirm: 138*; M4 ag counter: 115*

What do the screens show for `O=C(Nc1nc2nc(-c3ccccc3)cc(-c3ccccc3)n2n1)c1ccco1`?
HePTP inh: 7; D1 allo mod: -2.5*; SF-1 act: 3; M1 antagonist: 0.021; RORA act: -8; M1 ag: 3.8*; M1 ag confirm: -24*; M4 ag counter: -57

How did CCCc1nnc(NC(=O)CCC(=O)N2CCN(CCOc3ccc(C)cc3)CC2)s1 do in these assays?
HePTP inh: 8; D1 allo mod: -1.6; SF-1 act: -12; M1 antagonist: -1.6; RORA act: -11; M1 ag: 20*; M1 ag confirm: -7.2; M4 ag counter: -35

How did COC(=O)C(C)n1cnc2c(nnn2-c2ccc(OC)cc2)c1=O (stereo not given) do in these assays?
HePTP inh: 7; D1 allo mod: 0.85; SF-1 act: -9; M1 antagonist: 0.62; RORA act: -3; M1 ag: -0.3

How did COCCNC(=O)C(c1ccccc1C)N(CCOC)C(=O)Cn1nnc2ccccc21 (stereo not given) do in these assays?
HePTP inh: -2; D1 allo mod: 0.5; SF-1 act: -1; M1 antagonist: -1.2; RORA act: -27; M1 ag: 0.25

How did O=C(c1ccco1)N1CCN(C(=O)c2cc(-c3ccccn3)nc3ccccc23)CC1 do in these assays?
HePTP inh: -1; D1 allo mod: 0.67; SF-1 act: 0; M1 antagonist: 0.46; RORA act: -21; M1 ag: 3.3*; M1 ag confirm: inconclusive; M4 ag counter: -74

What do the screens show for `C=CCNC(=O)c1ccc(C(C)(C)C)cc1`?
HePTP inh: -15

How did Cc1ccc2nc(-c3ccccn3)cc(C(=O)NC3CCN(C)CC3)c2c1 do in these assays?
HePTP inh: -2; D1 allo mod: -0.87; SF-1 act: 11; M1 antagonist: -0.18; RORA act: -8; M1 ag: -2.3*; M1 ag confirm: -20; M4 ag counter: -46

Results for Cc1ccc(S(=O)(=O)c2cccc(S(=O)(=O)N3CCCC3)c2)cc1S(=O)(=O)N1CCCC1 ?
HePTP inh: 8; D1 allo mod: 0.0003; SF-1 act: -6; M1 antagonist: -6.4*; RORA act: -4; M1 ag: 4.2*; M1 ag confirm: -13; M4 ag counter: inconclusive

What do the screens show for `Cc1sc2nc(C3CC3)nc(SCC(=O)NCc3ccco3)c2c1C`?
HePTP inh: -2; D1 allo mod: 0.76; SF-1 act: -14; M1 antagonist: -0.33; RORA act: 2; M1 ag: -0.29

What do the screens show for `O=C(Cn1cc(/C=C2/C(=O)NC(=S)N(c3ccccc3)C2=O)c2ccccc21)Nc1ccccc1`?
HePTP inh: 9

Results for Cc1cc(I)c2c(c1)C1C=CCC1C(C(=O)O)N2 (stereo not given) ?
HePTP inh: 102*

What do the screens show for `CCCCC(=O)Nc1cc2nn(-c3ccc(OC)cc3)nc2cc1C`?
HePTP inh: 2; D1 allo mod: 0.15; SF-1 act: 28; M1 antagonist: 0.11; RORA act: 6; M1 ag: -0.5

How did O=C(Nc1ccc(-c2nc3cc(Cl)ccc3o2)cc1)c1cccs1 do in these assays?
HePTP inh: -2

How did COc1ccc2c(Cl)c(C(=O)NC3CCS(=O)(=O)C3)sc2c1 (stereo not given) do in these assays?
HePTP inh: -7; D1 allo mod: -0.96; SF-1 act: 50*; M1 antagonist: -0.19; RORA act: 35; M1 ag: -1.2

How did COc1cccc2c1NC(C(=O)O)C1CC=CC21 (stereo not given) do in these assays?
D1 allo mod: -0.048; SF-1 act: -2; M1 antagonist: -0.035; RORA act: -6; M1 ag: 0.91
